Test results from ChEMBL document CHEMBL4052636, “Design, synthesis and biological evaluation of some novel sulfonamide derivatives as apoptosis inducers” (Eur J Med Chem, 2017).

Assays:
[1] = tested on: Caco-2; experiment: Cytotoxicity against human Caco2 cells assessed as surviving fraction at 10 uM after 24 hrs by MTT assay relative to control; assay type: functional
Procedure, shortened: (§1)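 Caco-2 cells were kept as monolayers in RPMI-1640 with 10% FBS, 100 U/mL penicillin and streptomycin, at 37 C in humidified 5% CO2. Cells were treated for 24 h at concentrations spanning […], and viability was read by the colorimetric MTT (Mosmann) method. Percent relative viability and IC50 were fitted in Prism.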

[2] = tested on: Caco-2; experiment: Cytotoxicity against human Caco2 cells assessed as cell viability after 24 hrs by MTT assay; assay type: functional, cell-based; details: Caco-2, 24 h; procedure, shortened: as §1
[3] = tested on: Caco-2; experiment: Cytotoxicity against human Caco2 cells assessed as surviving fraction at 50 uM after 24 hrs by MTT assay relative to control; assay type: functional; procedure, shortened: as §1
[4] = tested on: Caco-2; experiment: Cytotoxicity against human Caco2 cells assessed as surviving fraction at 100 uM after 24 hrs by MTT assay relative to control; assay type: functional; procedure, shortened: as §1
[5] = tested on: Caco-2; experiment: Cytotoxicity against human Caco2 cells assessed as surviving fraction at 25 uM after 24 hrs by MTT assay relative to control; assay type: functional; procedure, shortened: as §1
[6] = tested on: Caco-2; experiment: Cytotoxicity against human Caco2 cells assessed as surviving fraction at 1 uM after 24 hrs by MTT assay relative to control; assay type: functional; procedure, shortened: as §1
[7] = tested on: Caco-2; experiment: Induction of apoptosis in human Caco2 cells assessed as Fas-ligand concentration at 0.15 uM after 24 hrs by FASL-based ELISA (reference value: 20.5 pg/ml); assay type: functional
[8] = tested on: Caco-2; experiment: Induction of apoptosis in human Caco2 cells assessed as Fas-ligand concentration at 0.6 uM after 24 hrs by FASL-based ELISA (reference value: 20.5 pg/ml); assay type: functional
[9] = tested on: Caco-2; experiment: Induction of apoptosis in human Caco2 cells assessed as caspase-3 concentration at 0.15 uM after 24 hrs by colorimetric analysis (reference value: 0.193 nmol/ml); assay type: functional
[10] = tested on: Caco-2; experiment: Induction of apoptosis in human Caco2 cells assessed as caspase-3 concentration at 0.3 uM after 24 hrs by colorimetric analysis (reference value: 0.193 nmol/ml); assay type: functional
[11] = tested on: Caco-2; experiment: Induction of apoptosis in human Caco2 cells assessed as Fas-ligand concentration at 0.3 uM after 24 hrs by FASL-based ELISA (reference value: 20.5 pg/ml); assay type: functional
[12] = tested on: Caco-2; experiment: Induction of apoptosis in human Caco2 cells assessed as caspase-3 concentration at 0.6 uM after 24 hrs by colorimetric analysis (reference value: 0.193 nmol/ml); assay type: functional
[13] = tested on: Caco-2; experiment: Induction of apoptosis in human Caco2 cells assessed as caspase-3 concentration at 100 uM after 24 hrs by colorimetric analysis (reference value: 0.193 nmol/ml); assay type: functional
[14] = tested on: Caco-2; experiment: Induction of apoptosis in human Caco2 cells assessed as caspase-3 concentration at 31 uM after 24 hrs by colorimetric analysis (reference value: 0.193 nmol/ml); assay type: functional
[15] = tested on: Caco-2; experiment: Induction of apoptosis in human Caco2 cells assessed as Fas-ligand concentration at 100 uM after 24 hrs by FASL-based ELISA (reference value: 20.5 pg/ml); assay type: functional
[16] = tested on: Caco-2; experiment: Induction of apoptosis in human Caco2 cells assessed as Fas-ligand concentration at 31.5 uM after 24 hrs by FASL-based ELISA (reference value: 20.5 pg/ml); assay type: functional
[17] = tested on: Caco-2; experiment: Induction of apoptosis in human Caco2 cells assessed as caspase-3 concentration at 62.3 uM after 24 hrs by colorimetric analysis (reference value: 0.193 nmol/ml); assay type: functional
[18] = tested on: Caco-2; experiment: Induction of apoptosis in human Caco2 cells assessed as Fas-ligand concentration at 63.5 uM after 24 hrs by FASL-based ELISA (reference value: 20.5 pg/ml); assay type: functional
[19] = tested on: Caco-2; experiment: Induction of apoptosis in human Caco2 cells assessed as Fas-ligand concentration at 15 uM after 24 hrs by FASL-based ELISA (reference value: 20.5 pg/ml); assay type: functional
Procedure, shortened: (§2)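 Caco-2 cells were grown in RPMI-1640 with 10% FBS, penicillin and streptomycin at 37 C under 5% CO2. Cells were exposed to the test agent for 24 h. Fas-ligand in the cells was then measured with a colorimetric human FASL ELISA kit and reported as pg/mL against an untreated control.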

[20] = tested on: Caco-2; experiment: Induction of apoptosis in human Caco2 cells assessed as Fas-ligand concentration at 62 uM after 24 hrs by FASL-based ELISA (reference value: 20.5 pg/ml); assay type: functional; procedure, shortened: as §2
[21] = tested on: Caco-2; experiment: Induction of apoptosis in human Caco2 cells assessed as caspase-3 concentration at 62 uM after 24 hrs by colorimetric analysis (reference value: 0.193 nmol/ml); assay type: functional
[22] = tested on: Caco-2; experiment: Induction of apoptosis in human Caco2 cells assessed as caspase-3 concentration at 15 uM after 24 hrs by colorimetric analysis (reference value: 0.193 nmol/ml); assay type: functional
[23] = tested on: Caco-2; experiment: Induction of apoptosis in human Caco2 cells assessed as Fas-ligand concentration at 31 uM after 24 hrs by FASL-based ELISA (reference value: 20.5 pg/ml); assay type: functional; procedure, shortened: as §2

COc1ccc(-c2onc3nc(Nc4ccc(S(N)(=O)=O)cc4)sc23)cc1
Ratio [1]: 0.401 | IC50 [2]: 559 nM | Ratio [3]: 0.229 | Ratio [4]: 0.228 | Ratio [5]: 0.317 | Ratio [6]: 0.412

NS(=O)(=O)c1ccc(NC2=NC(=O)/C(=C/c3ccccc3)S2)cc1
Activity [7]: 445.2 pg/mL | Activity [8]: 706.12 pg/mL | Ratio [1]: 0.182 | Activity [9]: 0.43 nmol/mL | IC50 [2]: 334 nM | Activity [10]: 0.38 nmol/mL | Ratio [3]: 0.422 | Ratio [4]: 0.068 | Ratio [5]: 0.133 | Ratio [6]: 0.348 | Activity [11]: 775.2 pg/mL | Activity [12]: 0.37 nmol/mL

NS(=O)(=O)c1ccc(Nc2nc3nc(=O)[nH]c(-c4ccc(Cl)cc4)c3s2)cc1
Ratio [1]: 0.603 | IC50 [2]: 12700 nM | Ratio [3]: 0.156 | Ratio [4]: 0.073 | Ratio [5]: 0.112 | Ratio [6]: 0.519

COc1ccc(-c2[nH]c(=S)nc3nc(Nc4ccc(S(N)(=O)=O)cc4)sc23)cc1
Ratio [1]: 0.344 | IC50 [2]: 667 nM | Ratio [3]: 0.186 | Ratio [4]: 0.169 | Ratio [5]: 0.299 | Ratio [6]: 0.444

NS(=O)(=O)c1ccc(NC2=NC(=O)/C(=C/c3ccc(Cl)cc3)S2)cc1
Ratio [1]: 0.314 | IC50 [2]: 667 nM | Ratio [3]: 0.086 | Ratio [4]: 0.153 | Ratio [5]: 0.113 | Ratio [6]: 0.285

NS(=O)(=O)c1ccc(Nc2nc3noc(-c4ccccc4)c3s2)cc1
Ratio [1]: 0.335 | IC50 [2]: 669 nM | Ratio [3]: 0.295 | Ratio [4]: 0.456 | Ratio [5]: 0.304 | Ratio [6]: 0.442

COc1ccc(-c2[nH]c(=O)nc3nc(Nc4ccc(S(N)(=O)=O)cc4)sc23)cc1
Ratio [1]: 0.362 | IC50 [2]: 667 nM | Ratio [3]: 0.257 | Ratio [4]: 0.167 | Ratio [5]: 0.473 | Ratio [6]: 0.477

COc1ccc(/C=C2\SC(Nc3ccc(S(N)(=O)=O)cc3)=NC2=O)cc1
Ratio [1]: 0.179 | IC50 [2]: 1330 nM | Ratio [3]: 0.416 | Ratio [4]: 0.485 | Ratio [5]: 0.466 | Ratio [6]: 0.281

NS(=O)(=O)c1ccc(Nc2nc3noc(-c4ccc(Cl)cc4)c3s2)cc1
Activity [7]: 111.3 pg/mL | Activity [8]: 312.2 pg/mL | Ratio [1]: 0.248 | Activity [9]: 0.366 nmol/mL | IC50 [2]: 333 nM | Activity [10]: 0.409 nmol/mL | Ratio [3]: 0.202 | Ratio [4]: 0.197 | Ratio [5]: 0.219 | Ratio [6]: 0.319 | Activity [11]: 147.5 pg/mL | Activity [12]: 0.407 nmol/mL

NS(=O)(=O)c1ccc(Nc2nc3nc(=S)[nH]c(-c4ccccc4)c3s2)cc1
Activity [7]: 115.5 pg/mL | Activity [8]: 307.5 pg/mL | Ratio [1]: 0.223 | Activity [9]: 0.35 nmol/mL | IC50 [2]: 333 nM | Activity [10]: 0.34 nmol/mL | Ratio [3]: 0.223 | Ratio [4]: 0.135 | Ratio [5]: 0.234 | Ratio [6]: 0.304 | Activity [11]: 165.7 pg/mL | Activity [12]: 0.364 nmol/mL

NS(=O)(=O)c1ccc(Nc2nc3nc(=S)[nH]c(-c4ccc(Cl)cc4)c3s2)cc1
Activity [7]: 312.4 pg/mL | Activity [8]: 641.8 pg/mL | Ratio [1]: 0.456 | Activity [9]: 0.404 nmol/mL | IC50 [2]: 333 nM | Activity [10]: 0.366 nmol/mL | Ratio [3]: 0.339 | Ratio [4]: 0.276 | Ratio [5]: 0.338 | Ratio [6]: 0.433 | Activity [11]: 309.4 pg/mL | Activity [12]: 0.37 nmol/mL

NS(=O)(=O)c1ccc(Nc2nc3nc(=O)[nH]c(-c4ccccc4)c3s2)cc1
Ratio [1]: 0.237 | IC50 [2]: 334 nM | Ratio [3]: 0.229 | Ratio [4]: 0.227 | Ratio [5]: 0.285 | Ratio [6]: 0.371

COc1cccc2c1C(=O)c1c(O)c3c(c(O)c1C2=O)C[C@@](O)(C(=O)CO)C[C@@H]3O[C@H]1C[C@H](N)[C@H](O)[C@H](C)O1 [DOXORUBICIN]
Ratio [1]: 0.597 | Activity [13]: 0.272 nmol/mL | IC50 [2]: 63300 nM | Activity [14]: 0.251 nmol/mL | Ratio [3]: 0.552 | Ratio [4]: 0.343 | Activity [15]: 95.8 pg/mL | Ratio [5]: 0.663 | Activity [16]: 41.65 pg/mL | Activity [17]: 0.26 nmol/mL | Ratio [6]: 0.814 | Activity [18]: 56.41 pg/mL

O=c1[nH]cc(F)c(=O)[nH]1 [FLUOROURACIL]
Activity [19]: 287.7 pg/mL | Ratio [1]: 0.31 | Activity [20]: 66.2 pg/mL | Activity [21]: 0.73 nmol/mL | IC50 [2]: 31000 nM | Activity [14]: 0.8 nmol/mL | Ratio [3]: 0.525 | Activity [22]: 0.92 nmol/mL | Ratio [4]: 0.254 | Activity [23]: 140.1 pg/mL | Ratio [5]: 0.325 | Ratio [6]: 0.405
